By pIC50 is commonly meant the IC50 on a negative log10 scale, so that one unit is a factor of ten. As a reminder, the inhibition is how much of the control response was suppressed.

The values that follow come from ChEMBL document CHEMBL3352815, “Indolinone based LRRK2 kinase inhibitors with a key hydrogen bond” (Bioorg Med Chem Lett, 2014).

pIC50: −log10 of the molar value.

The target in series [1] is T1, Leucine-rich repeat serine/threonine-protein kinase 2 (Homo sapiens, UniProt Q5S007). The experiment in a line: Inhibition of recombinant LRRK2 (unknown origin) using gamma-32P-ATP assessed as LRRKtide substrate phosphorylation level by autoradiography.
T1 sequence (Q5S007 whole entry): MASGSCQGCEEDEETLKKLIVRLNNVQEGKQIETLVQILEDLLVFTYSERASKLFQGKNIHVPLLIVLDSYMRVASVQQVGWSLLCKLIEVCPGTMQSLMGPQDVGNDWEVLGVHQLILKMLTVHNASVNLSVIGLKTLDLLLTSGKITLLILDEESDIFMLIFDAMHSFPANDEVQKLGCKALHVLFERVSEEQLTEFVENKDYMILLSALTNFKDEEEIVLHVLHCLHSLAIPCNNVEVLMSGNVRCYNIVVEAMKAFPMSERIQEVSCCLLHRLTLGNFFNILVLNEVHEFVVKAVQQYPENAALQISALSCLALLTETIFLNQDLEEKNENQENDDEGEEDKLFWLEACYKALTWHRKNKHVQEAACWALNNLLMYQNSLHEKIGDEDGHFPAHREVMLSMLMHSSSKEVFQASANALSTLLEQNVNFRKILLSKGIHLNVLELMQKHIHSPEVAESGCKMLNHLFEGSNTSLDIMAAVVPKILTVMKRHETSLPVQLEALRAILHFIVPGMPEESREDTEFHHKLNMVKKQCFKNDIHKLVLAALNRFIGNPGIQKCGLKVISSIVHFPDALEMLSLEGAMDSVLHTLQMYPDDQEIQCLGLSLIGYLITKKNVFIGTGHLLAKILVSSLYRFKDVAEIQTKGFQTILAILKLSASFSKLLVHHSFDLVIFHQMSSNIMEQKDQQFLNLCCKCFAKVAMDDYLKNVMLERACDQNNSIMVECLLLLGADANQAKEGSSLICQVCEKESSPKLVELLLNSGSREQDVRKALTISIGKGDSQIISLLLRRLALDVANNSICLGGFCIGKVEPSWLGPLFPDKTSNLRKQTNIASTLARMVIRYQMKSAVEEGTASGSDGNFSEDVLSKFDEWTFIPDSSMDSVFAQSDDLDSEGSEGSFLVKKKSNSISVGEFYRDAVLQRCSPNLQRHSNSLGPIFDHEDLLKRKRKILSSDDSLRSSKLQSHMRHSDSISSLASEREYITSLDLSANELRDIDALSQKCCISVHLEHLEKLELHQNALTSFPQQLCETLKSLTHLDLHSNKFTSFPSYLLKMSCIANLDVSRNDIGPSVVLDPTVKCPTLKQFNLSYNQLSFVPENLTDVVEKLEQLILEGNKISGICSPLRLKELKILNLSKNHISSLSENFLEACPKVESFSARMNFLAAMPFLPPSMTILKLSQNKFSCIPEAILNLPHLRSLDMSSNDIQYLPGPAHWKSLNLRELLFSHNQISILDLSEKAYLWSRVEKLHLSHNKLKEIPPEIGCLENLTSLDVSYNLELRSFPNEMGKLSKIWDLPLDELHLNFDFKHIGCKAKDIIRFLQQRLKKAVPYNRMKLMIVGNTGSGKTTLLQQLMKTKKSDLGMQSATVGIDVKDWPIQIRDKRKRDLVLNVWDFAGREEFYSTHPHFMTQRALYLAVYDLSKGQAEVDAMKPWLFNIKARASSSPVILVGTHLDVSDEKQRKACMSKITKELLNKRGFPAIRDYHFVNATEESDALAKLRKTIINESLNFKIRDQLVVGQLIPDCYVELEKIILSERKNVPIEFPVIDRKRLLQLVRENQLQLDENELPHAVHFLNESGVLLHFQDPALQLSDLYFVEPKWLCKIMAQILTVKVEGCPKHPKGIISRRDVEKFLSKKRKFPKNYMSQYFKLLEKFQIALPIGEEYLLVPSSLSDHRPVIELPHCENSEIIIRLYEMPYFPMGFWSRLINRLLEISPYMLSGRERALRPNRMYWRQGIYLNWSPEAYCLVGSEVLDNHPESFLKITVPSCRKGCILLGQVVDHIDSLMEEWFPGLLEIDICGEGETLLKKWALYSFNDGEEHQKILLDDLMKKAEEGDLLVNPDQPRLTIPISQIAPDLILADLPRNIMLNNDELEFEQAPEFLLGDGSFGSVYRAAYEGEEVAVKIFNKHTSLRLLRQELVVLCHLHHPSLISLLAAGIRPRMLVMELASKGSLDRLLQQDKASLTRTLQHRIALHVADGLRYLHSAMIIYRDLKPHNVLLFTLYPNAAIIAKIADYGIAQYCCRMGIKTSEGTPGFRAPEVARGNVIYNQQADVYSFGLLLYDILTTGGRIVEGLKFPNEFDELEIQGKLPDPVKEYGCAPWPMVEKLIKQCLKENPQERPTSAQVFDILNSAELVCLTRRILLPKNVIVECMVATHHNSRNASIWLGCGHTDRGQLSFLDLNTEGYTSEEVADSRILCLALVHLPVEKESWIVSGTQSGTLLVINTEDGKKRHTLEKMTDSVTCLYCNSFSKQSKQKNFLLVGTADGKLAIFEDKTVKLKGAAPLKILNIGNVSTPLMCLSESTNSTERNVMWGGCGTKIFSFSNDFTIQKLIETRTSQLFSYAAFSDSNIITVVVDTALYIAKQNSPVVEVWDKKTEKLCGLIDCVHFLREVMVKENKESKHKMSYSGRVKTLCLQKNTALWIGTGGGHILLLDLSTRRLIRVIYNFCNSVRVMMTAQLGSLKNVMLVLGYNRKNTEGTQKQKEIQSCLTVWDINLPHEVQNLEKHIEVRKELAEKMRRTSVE
Series [2] addresses T1, Leucine-rich repeat serine/threonine-protein kinase 2. The experiment in a line: Inhibition of recombinant LRRK2 (unknown origin) using gamma-32P-ATP assessed as LRRKtide substrate phosphorylation level at 10 uM by autoradiography. Details: scale not given: the % may be the effect or the level left. Put shortly: (§1)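 In vitro LRRK2 kinase activity assay with a peptide substrate. Compound was tested at two concentrations, 10 and 1. Read-out is residual LRRK2 kinase activity, given as percent relative to control.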

Series [3] has the same target. Briefly: Inhibition of recombinant LRRK2 (unknown origin) using gamma-32P-ATP assessed as LRRKtide substrate phosphorylation level at 1 uM by autoradiography. Details: scale not given: the % may be the effect or the level left. Put shortly: as §1
Series [4] is filed under the species Danio rerio. Briefly: Toxicity in zebrafish embryo assessed as crooked tails at 5 to 10 uM after 24 hrs. The format is organism-based. The conditions noted are these: in vivo.
In series [5] the target is Glycogen synthase kinase-3 beta (Homo sapiens) (UniProt P49841). Briefly: Inhibition of human recombinant GSK3beta using CFFKNIVTPRTPPPSQGK-amide substrate after 90 mins incubation by LANCE method. In general terms: In TR-FRET formats the signal depends on donor and acceptor labels being close together.
Series [6] in a line: Toxicity in zebrafish embryo assessed as lethality at 20 to 30 uM after 24 hrs. The format is organism-based, Danio rerio. The following applies: in vivo, read-out: Activity. The method, boiled down:
(§2)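 Zebrafish embryos kept in E3 medium at 28 °C; compound added at 24 hpf, with 1% DMSO embryos as control. Concentrations from 1 to 100 µM. Lethality recorded over time through 120 hpf, with phenotype also compared at 96 hpf.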

For series [7], the target named is Cyclin-dependent kinase 2 (Homo sapiens) (UniProt P24941). The experiment in a line: Inhibition of human recombinant CDK2 using Ulight-CFFKNIVTPRTPPPSQGK-amide substrate assessed as remaining enzyme activity at 1 uM after 30 mins relative to control.
Series [8] can be described thus: Toxicity in zebrafish embryo assessed as lethality at 30 uM after 120 hrs. The conditions noted are these: in vivo, read-out: Activity. The format is organism-based, Danio rerio. Put shortly: as §2
For series [9], the species on record is Danio rerio. The experiment in a line: Toxicity in zebrafish embryo at below 10 uM after 24 hrs. The conditions noted are these: in vivo. The format is organism-based. Put shortly: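 Zebrafish embryos collected and kept in E3 medium at 28 °C. Compound added at 24 hpf, and phenotypes (growth, tail morphology) were compared at 96 hpf against control embryos in 1% DMSO. Lethality was followed over time up to 120 hpf across a concentration series.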

In series [10] the target is Insulin receptor (Homo sapiens) (UniProt P06213). The experiment in a line: Inhibition of human recombinant InsR using Ulight-Poly GAT[EAY(1:1:1)]n substrate assessed as remaining enzyme activity at 1 uM after 10 mins relative to control.
In series [11] the target is Serine/threonine-protein kinase TAO2 (Homo sapiens) (UniProt Q9UL54). The experiment in a line: Inhibition of human recombinant TAOK2 (TAO1) using Ulight-FLGFTYVAP substrate assessed as remaining enzyme activity at 1 uM after 60 mins relative to control.
Series [12] deals with Proto-oncogene tyrosine-protein kinase Src (Homo sapiens) (UniProt P12931). The experiment in a line: Inhibition of human recombinant Src kinase expressed insect cells using Ulight-Poly GAT[EAY(1:1:1)]n substrate assessed as remaining enzyme activity at 1 uM after 10 mins relative to control.
Series [13] has as its target Vascular endothelial growth factor receptor 2 (Homo sapiens) (UniProt P35968). Briefly: Inhibition of human recombinant KDR kinase expressed Sf9 cells using Ulight-CAGAGAIETDKEYYTVKD substrate assessed as remaining enzyme activity at 1 uM after 60 mins relative to control.
Series [14] addresses MAP kinase-activated protein kinase 2 (Homo sapiens) (UniProt P49137). The experiment in a line: Inhibition of human recombinant MAPKAPK2 expressed Escherichia coli using CREBtide (CKRREILSRRPSYRK) substrate assessed as remaining enzyme activity at 1 uM after 15 mins relative to control.
Series [15] has as its target High affinity nerve growth factor receptor (Homo sapiens) (UniProt P04629). Briefly: Inhibition of human recombinant TRKA expressed insect cells using Ulight-Poly GAT[EAY(1:1:1)]n substrate assessed as remaining enzyme activity at 1 uM after 10 mins relative to control.
The target of series [16] is MAP kinase-interacting serine/threonine-protein kinase 2 (Homo sapiens) (UniProt Q9HBH9). Briefly: Inhibition of human recombinant MNK2 expressed Sf21 cells using CREBtide (CKRREILSRRPSYRK) substrate assessed as remaining enzyme activity at 1 uM after 90 mins relative to control.
MAP kinase-interacting serine/threonine-protein kinase 2 (Homo sapiens), sequence (Q9HBH9 whole entry, looked up): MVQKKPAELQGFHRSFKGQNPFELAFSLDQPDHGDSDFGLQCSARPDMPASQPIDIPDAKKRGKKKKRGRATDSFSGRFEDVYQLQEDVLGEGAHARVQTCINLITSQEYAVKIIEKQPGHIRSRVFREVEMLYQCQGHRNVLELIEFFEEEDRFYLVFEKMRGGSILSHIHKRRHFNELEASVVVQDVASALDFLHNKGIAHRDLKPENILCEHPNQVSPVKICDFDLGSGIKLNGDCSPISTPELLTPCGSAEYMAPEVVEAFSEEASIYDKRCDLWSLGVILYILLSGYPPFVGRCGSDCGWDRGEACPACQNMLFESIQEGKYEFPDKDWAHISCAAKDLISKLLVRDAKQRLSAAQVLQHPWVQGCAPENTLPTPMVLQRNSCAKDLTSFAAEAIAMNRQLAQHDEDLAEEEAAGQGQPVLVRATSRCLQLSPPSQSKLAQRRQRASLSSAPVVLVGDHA
The target in series [17] is Serine/threonine-protein kinase Chk2 (Homo sapiens) (UniProt O96017). The experiment in a line: Inhibition of human recombinant CHK2 expressed insect cells using CREBtide (CKRREILSRRPSYRK) substrate assessed as remaining enzyme activity at 1 uM after 15 mins relative to control.
For series [18], the target named is Rho-associated protein kinase 1 (Homo sapiens) (UniProt Q13464). Briefly: Inhibition of human recombinant ROCK1 using Ulight-RRRSLLE substrate assessed as remaining enzyme activity at 1 uM after 30 mins relative to control.
Series [19] addresses 3-phosphoinositide-dependent protein kinase 1 (Homo sapiens) (UniProt O15530). Briefly: Inhibition of human recombinant PDK1 expressed insect cells using Ulight-FLGFTYVAP substrate assessed as remaining enzyme activity at 1 uM after 90 mins relative to control.
Series [20] concerns the target Serine/threonine-protein kinase Sgk1 (Homo sapiens) (UniProt O00141). The experiment in a line: Inhibition of human recombinant SGK1 using Ulight-RRRSLLE substrate assessed as remaining enzyme activity at 1 uM after 30 mins relative to control.
Series [21] deals with Serine/threonine-protein kinase Nek2 (Homo sapiens) (UniProt P51955). Briefly: Inhibition of human recombinant NEK2 expressed insect cells using Ulight-FLGFTYVAP substrate assessed as remaining enzyme activity at 1 uM after 60 mins relative to control.
Series [22] deals with Serine/threonine-protein kinase 26 (Homo sapiens) (UniProt Q9P289). Briefly: Inhibition of human recombinant MST4 kinase using Ulight TM- PKC substrate assessed as remaining enzyme activity at 1 uM after 30 mins relative to control.
For series [23], the target named is Tyrosine-protein kinase Lck (Homo sapiens) (UniProt P06239). The experiment in a line: Inhibition of human recombinant Lck kinase expressed insect cells using Ulight-Poly GAT[EAY(1:1:1)]n substrate assessed as remaining enzyme activity at 1 uM after 30 mins relative to control.
Series [24] addresses Tyrosine-protein kinase ABL1 (Homo sapiens) (UniProt P00519). The experiment in a line: Inhibition of human recombinant Abl kinase expressed insect cells using Ulight-TK peptide substrate assessed as remaining enzyme activity at 1 uM after 60 mins relative to control.
Series [25] addresses Interleukin-1 receptor-associated kinase 4 (Homo sapiens) (UniProt Q9NWZ3). The experiment in a line: Inhibition of human recombinant IRAK4 expressed insect cells using Ulight-FLGFTYVAP substrate assessed as remaining enzyme activity at 1 uM after 90 mins relative to control.
The target of series [26] is Serine/threonine-protein kinase Chk1 (Homo sapiens) (UniProt O14757). The experiment in a line: Inhibition of human recombinant CHK1 expressed insect cells using CREBtide (CKRREILSRRPSYRK) substrate assessed as remaining enzyme activity at 1 uM after 30 mins relative to control.
Serine/threonine-protein kinase Chk1 (Homo sapiens), sequence (O14757 whole entry): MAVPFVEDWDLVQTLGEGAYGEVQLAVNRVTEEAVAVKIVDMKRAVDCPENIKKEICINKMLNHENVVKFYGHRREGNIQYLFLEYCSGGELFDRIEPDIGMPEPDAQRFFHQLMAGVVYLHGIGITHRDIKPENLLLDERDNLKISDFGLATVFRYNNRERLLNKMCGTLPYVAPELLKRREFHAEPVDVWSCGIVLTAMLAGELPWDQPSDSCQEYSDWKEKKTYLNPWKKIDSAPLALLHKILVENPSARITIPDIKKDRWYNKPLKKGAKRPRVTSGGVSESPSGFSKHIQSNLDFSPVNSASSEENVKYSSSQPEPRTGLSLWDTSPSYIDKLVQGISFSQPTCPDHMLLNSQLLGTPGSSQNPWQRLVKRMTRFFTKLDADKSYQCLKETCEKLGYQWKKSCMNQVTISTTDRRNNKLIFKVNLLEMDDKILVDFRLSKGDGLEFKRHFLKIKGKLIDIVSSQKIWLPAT
The target of series [27] is RAC-alpha serine/threonine-protein kinase (Homo sapiens) (UniProt P31749). Briefly: Inhibition of human recombinant Akt1/PKBalpha expressed insect cells using CKRREILSRRPSYRK substrate assessed as remaining enzyme activity at 1 uM after 60 mins relative to control.
The target of series [28] is Cyclin-dependent kinase 1/cyclin B1 (Homo sapiens) (UniProt P06493+P14635). The experiment in a line: Inhibition of human recombinant CDC2/CDK1 (cycB) expressed insect cells using Ulight-CFFKNIVTPRTPPPSQGK-amide substrate assessed as remaining enzyme activity at 1 uM after 15 mins relative to control.
The target of series [29] is Serine/threonine-protein kinase PLK1 (Homo sapiens) (UniProt P53350). The experiment in a line: Inhibition of human recombinant PLK1 using Ulight-FLGFTYVAP substrate assessed as remaining enzyme activity at 1 uM after 60 mins relative to control.
In series [30] the target is Ephrin type-A receptor 3 (Homo sapiens) (UniProt P29320). Briefly: Inhibition of human recombinant EphA3 kinase using Ulight-TK peptide substrate assessed as remaining enzyme activity at 1 uM after 60 mins relative to control.
Ephrin type-A receptor 3 (Homo sapiens), sequence (P29320 whole entry, looked up): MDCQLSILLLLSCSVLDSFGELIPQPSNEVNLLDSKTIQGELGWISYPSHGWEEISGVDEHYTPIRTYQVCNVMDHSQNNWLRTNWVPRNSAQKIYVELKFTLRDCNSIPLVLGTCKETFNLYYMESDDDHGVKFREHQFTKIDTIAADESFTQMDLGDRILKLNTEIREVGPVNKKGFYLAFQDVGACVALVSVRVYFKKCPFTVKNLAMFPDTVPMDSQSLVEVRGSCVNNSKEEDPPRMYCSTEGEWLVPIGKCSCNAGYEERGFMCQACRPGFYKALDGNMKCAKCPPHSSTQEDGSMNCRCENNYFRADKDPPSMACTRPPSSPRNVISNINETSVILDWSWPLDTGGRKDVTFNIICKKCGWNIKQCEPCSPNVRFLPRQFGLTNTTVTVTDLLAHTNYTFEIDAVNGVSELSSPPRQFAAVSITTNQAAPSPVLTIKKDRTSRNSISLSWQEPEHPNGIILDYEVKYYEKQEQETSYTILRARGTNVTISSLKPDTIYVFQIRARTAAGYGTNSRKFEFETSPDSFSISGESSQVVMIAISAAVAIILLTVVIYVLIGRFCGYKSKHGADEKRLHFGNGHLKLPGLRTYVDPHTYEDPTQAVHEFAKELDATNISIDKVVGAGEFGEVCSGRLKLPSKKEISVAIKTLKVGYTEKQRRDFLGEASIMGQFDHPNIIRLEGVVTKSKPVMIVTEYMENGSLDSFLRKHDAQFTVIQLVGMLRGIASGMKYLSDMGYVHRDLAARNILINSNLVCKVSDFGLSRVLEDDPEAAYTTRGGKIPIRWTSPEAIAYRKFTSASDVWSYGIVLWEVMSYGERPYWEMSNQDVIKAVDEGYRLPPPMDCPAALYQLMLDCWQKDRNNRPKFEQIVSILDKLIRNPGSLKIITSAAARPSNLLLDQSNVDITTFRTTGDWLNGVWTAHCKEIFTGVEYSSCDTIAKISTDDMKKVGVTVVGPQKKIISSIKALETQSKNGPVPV
Series [31] concerns the target Hepatocyte growth factor receptor (Homo sapiens) (UniProt P08581). Briefly: Inhibition of human recombinant c-Met kinase expressed insect cells using Ulight-CAGAGAIETDKEYYTVKD substrate assessed as remaining enzyme activity at 1 uM after 60 mins relative to control.

MAP kinase-activated protein kinase 2 (Homo sapiens), sequence (P49137 whole entry, looked up): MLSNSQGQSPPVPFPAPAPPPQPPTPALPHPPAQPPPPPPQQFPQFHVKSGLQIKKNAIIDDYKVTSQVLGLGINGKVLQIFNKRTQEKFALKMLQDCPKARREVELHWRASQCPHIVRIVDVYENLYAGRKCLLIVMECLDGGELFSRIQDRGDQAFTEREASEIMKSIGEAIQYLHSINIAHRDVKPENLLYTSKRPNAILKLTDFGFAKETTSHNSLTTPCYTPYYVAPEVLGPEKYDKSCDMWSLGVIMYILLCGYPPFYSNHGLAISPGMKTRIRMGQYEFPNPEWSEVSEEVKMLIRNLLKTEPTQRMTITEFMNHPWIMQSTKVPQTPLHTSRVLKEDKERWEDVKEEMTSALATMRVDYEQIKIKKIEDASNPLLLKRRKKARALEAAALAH

As for `COc1c(C)cc(/C=C2/C(=O)Nc3ccc(Cl)cc32)cc1C`, the pIC50 in series [1] was 5.82.

Regarding `COc1cc(/C=C2/C(=O)Nc3ccc(Cl)cc32)ccc1OCCN1CCOCC1`, the Activity in [2] worked out at 9%; in series [3], 8%. For the same compound, the pIC50 in [1] was 6.79.

Take `COc1cc(OCCN(C)C)ccc1/C=C1/C(=O)Nc2ccc(Cl)cc21`: the Activity in [2] is 29%; in series [3] it was 62%.

`O=C1Nc2ccc(Cl)cc2/C1=C\c1ccc(OCCN2CCOCC2)cc1`: the Activity in series [2] turned out to be 15%; in series [3], 37%. Also, the pIC50 in series [1] was 6.69.

For `COc1ccc2c(c1)/C(=C\c1cc(Br)c(O)c(Br)c1)C(=O)N2`, the negative-log IC50 (pIC50) in [1] was 7.51.

As to `O=C1Nc2ccc(Cl)cc2/C1=C\c1ccc(O)cc1`, the Activity in series [2] stood at 8%; in series [3], 12%. Also, the pIC50 in series [1] is 4.92.

As to `O=C1Nc2ccc(Cl)cc2/C1=C\c1ccc(O)c(Br)c1`, in the series filed under Danio rerio [4], the Activity entry is “Toxic”. For the same compound, the inhibition in series [5] turned out to be 19%. The mortality at 24 h, up to 30 µM in series [6] is more than 80%.

Regarding `COc1cc(/C=C2/C(=O)Nc3ccc(Cl)cc32)ccc1OCCN(C)C`, the Activity in series [2] came to 24%; in series [3], 26%.

Consider `CN(C)CCOc1ccc(/C=C2/C(=O)Nc3ccc(Cl)cc32)cc1`, for which the Activity in [2] worked out at 3%; in series [3], 22%. Also, the negative-log IC50 (pIC50) in series [1] is 6.33.

In the case of `COc1cc(C(=O)N2CCC(N3CCN(C)CC3)CC2)ccc1Nc1ncc2c(n1)N(C)c1ccccc1C(=O)N2C`, the Activity is 5% in series [2] and 13% in series [3].

In the case of `O=C1Nc2ccc(Cl)cc2/C1=C/c1cc(Br)c(O)c(Br)c1`, the Activity in series [7] is 95%; in the series filed under Danio rerio [9], “Non-toxic”; in series [10], 104%; in [11] it was 85%; in [12], 101%; in [13], 97%. Further, the Activity in series [14] came out at 83%; in series [15], 91%; in series [16] it was 89%; in [17], 87%; in series [18], 92%; in series [19] it was 83%. Also, the Activity in series [20] turned out to be 100%; in series [21], 99%; in series [22], 103%; in series [23] it was 102%; in series [24], 77%; in [25], 90%. The Activity in series [26] amounted to 81%; in series [27], 87%; in [28], 90%; in series [29], 80%; in [30], 101%; in [31] it was 69%. In series [8], the mortality at 120 h, 30 µM stood at 40%.

Turning to `CN[C@@H]1C[C@H]2O[C@@](C)([C@@H]1OC)n1c3ccccc3c3c4c(c5c6ccccc6n2c5c31)C(=O)NC4`, the Activity in [2] came to 2%; in series [3] it was 5%.

On to `O=C1Nc2ccc(Cl)cc2/C1=C\c1ccccc1`, for which the Activity in series [2] was found to be 16%; in series [3], 27%. Also, the negative logarithm of the IC50 (pIC50) in [1] is 5.00.

Regarding `COc1cc(/C=C2/C(=O)Nc3ccc(Cl)cc32)ccc1N1CCOCC1`, the Activity came out at 33% in series [2] and 22% in series [3].
